Results: ChEMBL document CHEMBL2169881, “Synthesis and biological activity of obatoclax derivatives as novel and potent SHP-1 agonists” (Eur J Med Chem, 2012)
Blank lines part the entries; values can stand above or below the molecule they belong to. Activity calls are given as the source filed them. The calls are words filed in the database; no cut-off is given here.

What was measured:
Assay type in all cases: functional, cell-based
[1] = Cytotoxicity against human PLC5 cells by MTT assay
Procedure, shortened: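 MTT viability assay on PLC5 hepatocellular carcinoma cells maintained in DMEM with 10% FBS, penicillin, streptomycin and amphotericin B at 37 °C, 5% CO2. IC50 is the concentration giving 50% growth inhibition, interpolated from dose–response curves.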

[2] = biological target: Tyrosine-protein phosphatase non-receptor type 6 (Homo sapiens) (UniProt P29350); assay: Agonist activity at SHP1 in human PLC5 cells assessed as increase in SHP1 level at 10 uM after 12 hrs by Western blot analysis
Procedure, shortened: (§1)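 PLC5 cells (ATCC) grown in DMEM with 10% FBS, penicillin G, streptomycin and amphotericin B at 37 °C, 5% CO2. Cells treated at 10 μM for 12 h. Lysates immunoblotted for p-STAT3, STAT3, SHP-1, Mcl-1, survivin, cyclin D1, PARP, with actin as loading control.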

[3] = biological target: Tyrosine-protein phosphatase non-receptor type 6 (Homo sapiens) (UniProt P29350); assay: Agonist activity at SHP1 in human PLC5 cells at 10 uM after 6 hrs by immunoprecipitation method
[4] = biological target: Tyrosine-protein phosphatase non-receptor type 6 (Homo sapiens) (UniProt P29350); assay: Agonist activity at SHP1 in human PLC5 cells assessed as decrease in pSTAT3-mediated cyclinD1 level at 10 uM after 12 hrs by Western blot analysis; procedure, shortened: as §1
[5] = biological target: Tyrosine-protein phosphatase non-receptor type 6 (Homo sapiens) (UniProt P29350); assay: Agonist activity at SHP1 in human PLC5 cells assessed as decrease in pSTAT3-mediated survivin level at 10 uM after 12 hrs by Western blot analysis; procedure, shortened: as §1
[6] = biological target: Tyrosine-protein phosphatase non-receptor type 6 (Homo sapiens) (UniProt P29350); assay: Agonist activity at SHP1 in human PLC5 cells assessed as decrease in pSTAT3-mediated Mcl1 level at 10 uM after 12 hrs by Western blot analysis; procedure, shortened: as §1
[7] = biological target: Tyrosine-protein phosphatase non-receptor type 6 (Homo sapiens) (UniProt P29350); assay: Agonist activity at SHP1 in human PLC5 cells assessed as inhibition of STAT3 Y705 phosphorylation at 10 uM after 12 hrs by Western blot analysis; procedure, shortened: as §1
[8] = biological target: Tyrosine-protein phosphatase non-receptor type 6 (Homo sapiens) (UniProt P29350); assay: Agonist activity at SHP1 in human PLC5 cells assessed as inhibition of IL6-induced STAT3 phosphorylation at 10 uM incubated for 24 hrs prior to IL6-induction measured after 30 mins by sandwich ELISA
Procedure, shortened: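 PLC5 cells, cultured in DMEM/10% FBS with antibiotics at 37 °C, 5% CO2, were pretreated with compound at 10 μM for 24 h. IL-6 (10 ng/mL) stimulation followed for 30 min before STAT3 activity was read.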

Sequence of Tyrosine-protein phosphatase non-receptor type 6 (Homo sapiens) (P29350 whole entry): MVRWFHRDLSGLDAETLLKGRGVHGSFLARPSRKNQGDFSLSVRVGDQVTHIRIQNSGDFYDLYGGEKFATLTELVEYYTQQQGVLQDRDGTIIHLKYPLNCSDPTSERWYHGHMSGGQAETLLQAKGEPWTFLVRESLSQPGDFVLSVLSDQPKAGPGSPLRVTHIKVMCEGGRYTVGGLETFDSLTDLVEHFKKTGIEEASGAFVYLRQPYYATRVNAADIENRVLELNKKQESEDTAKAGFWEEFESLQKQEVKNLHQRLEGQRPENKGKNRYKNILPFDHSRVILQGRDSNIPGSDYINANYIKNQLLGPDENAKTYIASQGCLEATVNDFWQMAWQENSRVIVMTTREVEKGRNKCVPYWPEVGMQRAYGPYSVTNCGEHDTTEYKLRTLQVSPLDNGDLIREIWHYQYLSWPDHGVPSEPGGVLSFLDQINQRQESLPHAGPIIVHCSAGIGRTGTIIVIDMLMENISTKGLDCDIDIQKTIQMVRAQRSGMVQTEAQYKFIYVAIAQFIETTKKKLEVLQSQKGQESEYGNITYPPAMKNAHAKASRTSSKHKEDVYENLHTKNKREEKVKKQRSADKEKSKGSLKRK

SMILES: COC1=CC(c2cc3ccccc3n2C(=O)OC(C)(C)C)=N/C1=C\c1[nH]c(C)cc1C
IC50 [1]: 28.4 µM

SMILES: COC1=CC(c2cc3ccccc3[nH]2)=N/C1=C\c1cccs1
IC50 [1]: > 40 µM

Activity [2]: Active
Activity [3]: Active
Activity [4]: Active
Activity [6]: Active
inhibition [7]: Active
inhibition [8]: Active
SMILES: COC1=CC(c2cc3ccccc3[nH]2)=N/C1=C\c1ccc(-c2cc3ccccc3[nH]2)[nH]1
Activity [5]: Active
IC50 [1]: 15.9 µM

SMILES: COc1cc(-c2cc3ccccc3n2C(=O)OC(C)(C)C)[nH]c1/C=C1/SC(=O)NC1=O
IC50 [1]: > 40 µM

Activity [2]: inactive
Activity [4]: inactive
Activity [6]: inactive
inhibition [7]: inactive
SMILES: COC1=CC(c2ccco2)=N/C1=C\c1ccc[nH]1
Activity [5]: inactive
IC50 [1]: > 40 µM

SMILES: COC1=CC(c2cccs2)=N/C1=C\c1ccc[nH]1
IC50 [1]: > 40 µM

SMILES: COC1=CC(c2cc3ccccc3[nH]2)=N/C1=C\c1[nH]c(C)cc1C [OBATOCLAX]
IC50 [1]: 12.1 µM

Activity [2]: Active
Activity [3]: Active
Activity [4]: Active
Activity [6]: Active
inhibition [7]: Active
inhibition [8]: Active
SMILES: COC1=CC(c2cc3ccccc3[nH]2)=N/C1=C\c1ccc[nH]1
Activity [5]: Active
IC50 [1]: 13.2 µM

SMILES: COc1cc(-c2cc3ccccc3[nH]2)[nH]c1/C=C1/SC(=O)NC1=O
IC50 [1]: 27.5 µM

SMILES: COC1=CC(c2cc3ccccc3n2C(=O)OC(C)(C)C)=N/C1=C\c1ccc[nH]1
IC50 [1]: > 40 µM

Activity [2]: Active
Activity [3]: Active
Activity [4]: Active
Activity [6]: Active
inhibition [7]: Active
inhibition [8]: Active
SMILES: COC1=CC(c2cc3cc(Br)ccc3[nH]2)=N/C1=C\c1ccc[nH]1
Activity [5]: Active
IC50 [1]: 6.3 µM

SMILES: COC1=CC(c2cccs2)=N/C1=C\c1[nH]c(C)cc1C
IC50 [1]: > 40 µM

SMILES: COC1=CC(c2cccs2)=N/C1=C\c1cccs1
IC50 [1]: 25.9 µM

SMILES: COc1cc(-c2cc3ccccc3[nH]2)[nH]c1/C=C1\C(=O)Nc2ccccc21
IC50 [1]: 35.4 µM

SMILES: COc1cc(-c2cc3ccccc3n2C(=O)OC(C)(C)C)[nH]c1/C=C1\C(=O)Nc2ccccc21
IC50 [1]: > 40 µM

SMILES: COc1cc(-c2cc3ccccc3[nH]2)[nH]c1C1SCCCS1
IC50 [1]: > 40 µM
